Experimental data from publication PMC7781011 (Journal of Inflammation Research, 2020).

Assays:
human COX-2 [1] = target: T1, human COX-2 (Homo sapiens, UniProt P35354); test: Binding assay using isothermal titration calorimetry
T1 sequence (P35354 18-604): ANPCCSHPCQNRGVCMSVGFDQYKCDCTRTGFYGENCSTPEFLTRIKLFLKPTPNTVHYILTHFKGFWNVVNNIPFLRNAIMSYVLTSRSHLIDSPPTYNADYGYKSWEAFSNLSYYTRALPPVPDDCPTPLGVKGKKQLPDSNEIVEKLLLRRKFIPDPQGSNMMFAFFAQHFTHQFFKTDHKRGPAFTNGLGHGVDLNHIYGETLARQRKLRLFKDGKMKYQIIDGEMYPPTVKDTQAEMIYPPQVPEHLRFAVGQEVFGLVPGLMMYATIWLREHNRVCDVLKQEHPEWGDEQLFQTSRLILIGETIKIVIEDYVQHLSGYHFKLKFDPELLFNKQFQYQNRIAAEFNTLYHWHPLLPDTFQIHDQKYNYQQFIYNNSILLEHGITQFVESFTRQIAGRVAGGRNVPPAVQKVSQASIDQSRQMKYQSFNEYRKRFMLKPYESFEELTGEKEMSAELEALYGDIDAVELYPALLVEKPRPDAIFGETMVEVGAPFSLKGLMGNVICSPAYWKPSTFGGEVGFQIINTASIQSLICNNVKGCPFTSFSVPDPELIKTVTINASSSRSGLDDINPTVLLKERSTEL
Procedure, shortened: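 Serial injections of test compound (up to 1 mM) into enzyme-containing cell at 1 mM protein, both dissolved in PBS and degassed before use. Titration continued until heat signal approached zero at saturation. Isotherm fitted to obtain dissociation constant KD.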

human COX-2 [2] = target: T1, human COX-2; test: Cell-free fluorometric COX-2 assay; assay type: biochemical; settings: up to the tested range of 1 mM
[3] = system: normal colonocytes of rats; test: MTT assay; assay type: cell-based, rat; settings: 0.1–100 µM, 24 hours
Procedure, shortened: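 Normal rat colonocytes exposed 24 h to compound (0.1–100 µM), then MTT reagent for 2 h at 37°C. Formazan dissolved in DMSO, absorbance read at 570 nm with 620 nm reference. Three independent experiments, expressed as percent viability.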

human COX-1 = human COX-1 (Homo sapiens, UniProt P23219); test: Circular dichroism, change in secondary structure; settings: CD, Human COX-1, LFA-9 10 µM
Chain of human COX-1 (P23219 24-599): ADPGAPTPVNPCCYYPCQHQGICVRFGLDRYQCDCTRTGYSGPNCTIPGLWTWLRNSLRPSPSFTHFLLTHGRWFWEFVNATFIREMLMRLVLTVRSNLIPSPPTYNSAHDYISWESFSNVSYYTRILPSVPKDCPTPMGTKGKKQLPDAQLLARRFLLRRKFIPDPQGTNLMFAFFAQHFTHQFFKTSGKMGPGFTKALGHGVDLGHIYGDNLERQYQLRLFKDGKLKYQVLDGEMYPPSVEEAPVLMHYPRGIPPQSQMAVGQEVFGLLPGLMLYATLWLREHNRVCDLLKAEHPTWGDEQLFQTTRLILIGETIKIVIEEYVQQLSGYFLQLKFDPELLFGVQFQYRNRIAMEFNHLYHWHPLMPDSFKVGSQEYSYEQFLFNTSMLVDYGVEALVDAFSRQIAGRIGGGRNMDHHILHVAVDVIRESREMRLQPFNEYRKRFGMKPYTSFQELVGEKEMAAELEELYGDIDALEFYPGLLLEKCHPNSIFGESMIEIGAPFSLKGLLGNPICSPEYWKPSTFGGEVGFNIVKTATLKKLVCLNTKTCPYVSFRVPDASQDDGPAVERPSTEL
Procedure, shortened: (§1)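 Native and compound-treated (0.1–10 µM) enzymes in PBS pH 7.4 at final protein 200 µM. CD spectra corrected by subtracting buffer blanks. Percent change in secondary structure (α-helix, β-sheet) calculated with the CAPITO analysis server.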

[4] = In vitro metabolic stability in activated liver S9 fraction; assay type: in vitro ADME; settings: rat liver S9 fraction activated with NADPH, UDPGA, GSH, PAPS; 500 µM
Procedure, shortened: (§2)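 Mouse or rat liver S9 fraction isolated and activated with NADPH, UDPGA, GSH and PAPS before compound addition. Samples taken at 0, 15, 30, 45 and 60 min. Compound extracted with acetonitrile and quantified by reversed-phase HPLC with PDA detection. Percent remaining calculated from peak areas at 0 and 60 min.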

[5] = as above; assay type: in vitro ADME; settings: mouse liver S9 fraction activated with NADPH, UDPGA, GSH, PAPS; 500 µM
Procedure, shortened: as §2

[6] = system: CD68-positive inflammatory cell infiltration and TNF-α expression in paw tissue; test: Immunofluorescence and immunoblot analysis of carrageenan-injected paw tissue; assay type: in vivo; settings: rat, 400 ppm, compared to the untreated control
Procedure, shortened: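 Paw tissue: 4-µm FFPE sections, citrate pH 6.0 epitope retrieval (99°C, 30 min). Blocked with serum/BSA 40 min. Alexa700-CD68 (1:50) and TNF-α (1:100) overnight at 4°C, Alexa488 secondary for TNF-α. Confocal imaging, stained cells counted by image analysis. Immunoblot: 20 µg protein, 12% SDS-PAGE, PVDF. CD68 and TNF-α (1:100), HRP secondary, ECL, β-actin loading control.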

rat mPGES-1 = target: T2, rat mPGES-1 (Rattus norvegicus, UniProt Q9JHF3); test: Binding assay using isothermal titration calorimetry
T2 sequence (Q9JHF3 1-153): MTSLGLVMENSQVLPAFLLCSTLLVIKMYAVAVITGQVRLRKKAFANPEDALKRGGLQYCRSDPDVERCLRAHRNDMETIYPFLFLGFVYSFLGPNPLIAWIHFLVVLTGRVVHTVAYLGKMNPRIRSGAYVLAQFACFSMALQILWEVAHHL
Procedure, shortened: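 Rat mPGES-1 isolated from vas deferens and seminal vesicles. Compound (up to 1 mM) and protein (1 mM) dissolved in PBS and degassed. Serial compound injections made into enzyme cell. KD derived by fitting the binding isotherm.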

human 5-LOX = target: T3, human 5-LOX (Homo sapiens, UniProt P09917); test: Circular dichroism, change in secondary structure; settings: CD
T3 sequence (P09917 1-674): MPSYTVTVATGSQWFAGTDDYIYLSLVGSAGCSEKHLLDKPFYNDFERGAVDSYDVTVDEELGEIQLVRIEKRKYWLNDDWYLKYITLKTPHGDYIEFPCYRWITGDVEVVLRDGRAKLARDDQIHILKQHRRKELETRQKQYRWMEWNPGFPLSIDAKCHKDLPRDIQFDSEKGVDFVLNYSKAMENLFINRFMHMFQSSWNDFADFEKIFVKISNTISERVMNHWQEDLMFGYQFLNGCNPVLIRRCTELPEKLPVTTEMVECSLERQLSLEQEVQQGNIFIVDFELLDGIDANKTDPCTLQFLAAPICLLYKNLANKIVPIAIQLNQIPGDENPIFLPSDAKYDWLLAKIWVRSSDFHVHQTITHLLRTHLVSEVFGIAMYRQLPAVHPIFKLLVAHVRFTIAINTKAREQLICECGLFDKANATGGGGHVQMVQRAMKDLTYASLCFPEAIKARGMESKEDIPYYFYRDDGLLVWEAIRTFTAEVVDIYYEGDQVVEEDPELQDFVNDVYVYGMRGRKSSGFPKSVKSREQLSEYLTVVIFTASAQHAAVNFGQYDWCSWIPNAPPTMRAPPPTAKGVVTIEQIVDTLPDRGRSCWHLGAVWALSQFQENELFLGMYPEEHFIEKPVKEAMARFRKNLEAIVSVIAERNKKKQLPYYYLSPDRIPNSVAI
Procedure, shortened: as §1

CC1(C)Cc2c(-c3ccccc3)c(-c3ccc(Cl)cc3)c(CC(=O)NCC(=O)O)n2C1 [LFA-9, 2-[[2-[2-(4-chlorophenyl)-6,6-dimethyl-1-phenyl-5,7-dihydropyrrolizin-3-yl]acetyl]amino]acetic acid]
Kd (human COX-2 [1]): > 1000 µM
inhibition of COX-2 activity (human COX-2 [2]): did not show inhibition
cytotoxicity to normal rat colonic epithelial cells [3]: no cytotoxicity
Change in Secondary Structure (human COX-1): No change in secondary structure
LFA-9 remaining after 60-minutes incubation [4]: 98.3%
LFA-9 remaining after 60-minutes incubation [5]: 96.1%
CD68-positive inflammatory cell infiltration in paw tissue [6]: significantly decreased
expression of TNF-α in paw tissue [6]: significantly decreased
Kd (rat mPGES-1): 3.3 µM
unfolding of α-helix of 5-LOX (human 5-LOX; 5-LOX, LFA-9 at 0.1 µM): 8.7%
unfolding of β-sheets of 5-LOX (human 5-LOX; 5-LOX, LFA-9 at 0.1 µM): 1%
Change in Secondary Structure: unfolding in α-helix (human 5-LOX; Human 5-LOX, LFA-9 0.12 µM): 8.7%
Change in Secondary Structure: unfolding in β-sheets (human 5-LOX; Human 5-LOX, LFA-9 0.12 µM): 1%
